Measurements from ChEMBL document CHEMBL1141147, “Development of dual-acting benzofurans for thromboxane A2 receptor antagonist and prostacyclin receptor agonist: synthesis, structure-activity relationship, and evaluation of benzofuran derivatives” (J Med Chem, 2005).

Tests used:
Prostacyclin receptor = Prostacyclin receptor (Homo sapiens, UniProt P43119); experiment: Inhibition of [3H]APS-314d binding to prostacyclin receptors (IP) of human platelet membrane
How it was run: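 Human platelet membranes (10 μg protein; freeze-thawed washed platelets, 40000g pellet) in 50 mM Tris, 5 mM MgCl₂, pH 7.4 were incubated with [³H]APS-314d sodium and compound for 60 min at 4 °C. Bound ligand was separated by GF/C filtration and counted by liquid scintillation. Nonspecific binding was set with 10 μM APS-314d sodium. Ki was derived from IC50 via the Cheng–Prusoff form.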

Thromboxane A2 receptor = molecular target: T1, Thromboxane A2 receptor (Homo sapiens, UniProt P21731); experiment: Inhibition of [3H]SQ-29,548 binding to thromboxane A2 receptors (TP) of human platelet membrane
T1 sequence (P21731 whole entry): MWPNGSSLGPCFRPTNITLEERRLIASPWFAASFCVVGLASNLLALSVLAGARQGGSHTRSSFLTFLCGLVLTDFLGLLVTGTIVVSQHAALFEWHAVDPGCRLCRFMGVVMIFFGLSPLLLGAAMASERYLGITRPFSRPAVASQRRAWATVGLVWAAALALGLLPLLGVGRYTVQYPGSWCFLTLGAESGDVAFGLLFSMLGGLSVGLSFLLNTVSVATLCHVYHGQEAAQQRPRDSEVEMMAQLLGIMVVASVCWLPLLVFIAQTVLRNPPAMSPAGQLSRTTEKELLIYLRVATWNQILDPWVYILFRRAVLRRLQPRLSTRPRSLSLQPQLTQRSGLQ
How it was run: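 Washed human platelets from citrated, indomethacin-treated blood were freeze-thawed three times. Membranes were pelleted at 40000g and used at 10 μg protein in 50 mM Tris, 5 mM MgCl₂, pH 7.4. They were incubated with [³H]SQ-29548 and compound for 30 min at 25 °C, then filtered on GF/C and counted by scintillation. Nonspecific binding was set with 10 μM SQ-29548. Ki = IC50/(1 + L/Kd).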

Homo sapiens [1] = organism: Homo sapiens; experiment: Inhibition of U-46,619 (2 uM) induced platelet aggregation in human platelet rich plasma; type: functional, organism-based
How it was run: (§1)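 Human volunteer blood was citrated 9:1 with 3.8% sodium citrate and spun at 90–140g for 10 min at room temperature to give PRP; platelet-poor plasma came from a 1400g spin and set 100% aggregation. PRP was preincubated 1 min with compound at various concentrations, then stimulated. Light transmission was recorded for 5 min. Percent inhibition was taken against vehicle, N = 3; IC50 is 50% inhibition.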

Homo sapiens [2] = organism: Homo sapiens; experiment: Inhibition of ADP (5 uM) induced platelet aggregation in human platelet rich plasma; type: functional, organism-based; how it was run: as §1
Homo sapiens [3] = organism: Homo sapiens; experiment: Inhibition of U-46,619 (4 uM) induced platelet aggregation in human platelet rich plasma; type: functional, organism-based
Monkey [4] = experiment: Ex vivo inhibition of platelet aggregation induced by ADP (5 uM) in cynomolgus monkey platelet rich plasma; type: functional, organism-based; settings: Cercopithecidae
Monkey [5] = experiment: Ex vivo inhibition of platelet aggregation induced by ADP (10 uM) in cynomolgus monkey platelet rich plasma; settings: Cercopithecidae

Sequence of Prostacyclin receptor (P43119 whole entry): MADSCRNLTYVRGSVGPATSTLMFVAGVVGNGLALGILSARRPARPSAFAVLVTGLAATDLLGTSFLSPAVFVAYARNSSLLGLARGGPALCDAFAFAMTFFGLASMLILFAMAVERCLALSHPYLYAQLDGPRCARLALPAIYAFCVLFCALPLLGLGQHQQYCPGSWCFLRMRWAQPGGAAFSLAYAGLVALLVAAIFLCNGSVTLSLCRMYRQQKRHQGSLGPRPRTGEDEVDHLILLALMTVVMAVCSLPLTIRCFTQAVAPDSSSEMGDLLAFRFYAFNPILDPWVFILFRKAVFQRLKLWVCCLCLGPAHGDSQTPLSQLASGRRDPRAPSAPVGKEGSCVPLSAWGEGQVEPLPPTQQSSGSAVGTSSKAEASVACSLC

| Structure (SMILES) | Ki (Prostacyclin receptor) | Ki (Thromboxane A2 receptor) | IC50 (Homo sapiens [1]) | IC50 (Homo sapiens [2]; Homo sapiens, Plasma) | IC50 (Homo sapiens [2]) | IC50 (Homo sapiens [3]) | IC50 (Monkey [4]) | IC50 (Monkey [5]) |
| --- | --- | --- | --- | --- | --- | --- | --- | --- |
| O=C(O)COc1cccc2c(CCSC(c3ccccc3)c3ccccc3)c(CO)oc12 | 0.75 µM | 0.088 µM | 0.46 µM | 3.3 µM |  |  |  |  |
| O=C(O)COc1cccc2c(CCCSCC(c3ccccc3)c3ccccc3)coc12 | 0.4 µM | > 15 µM | 1.4 µM | 1.7 µM |  |  |  |  |
| O=C(O)COc1cccc2c(CSCCC(c3ccccc3)c3ccccc3)coc12 | 0.58 µM | 3.1 µM | 10 µM | 12.8 µM |  |  |  |  |
| O=C(O)COc1cccc2c(CCSCCC(c3ccccc3)c3ccccc3)coc12 | 0.56 µM | > 10 µM | 5.4 µM | 5.2 µM |  |  |  |  |
| O=C(O)COc1cccc2c(CCSCC(c3ccccc3)c3ccccc3)coc12 | 0.08 µM | 3.1 µM | 0.51 µM | 0.73 µM |  |  |  |  |
| O=C(O)COc1cccc2c(CCCSC(c3ccccc3)c3ccccc3)coc12 | 0.27 µM | 3.1 µM | 1.6 µM | 1.9 µM |  |  |  |  |
| O=C(O)CCC/C=C\C[C@@H]1[C@H](CNNC(=O)Nc2ccccc2)[C@H]2CC[C@H]1O2 |  |  |  | > 10 µM |  | 0.021 µM |  |  |
| CC#CCC(C)[C@H](O)/C=C/[C@@H]1[C@H]2c3cccc(CCCC(=O)O)c3O[C@H]2C[C@H]1O (stereo not given in full) [BERAPROST SODIUM] |  |  |  | 0.0076 µM |  | 0.0057 µM |  |  |
| O=C(O)COc1cccc2c1CCC=C2CCO/N=C(\c1ccccc1)c1cccnc1 |  |  |  | 0.17 µM |  | 0.17 µM |  |  |
| O=C(O)COc1cccc2c(CCSC(c3ccccc3)c3ccccc3)coc12 |  | 0.31 µM | 0.56 µM | 5.9 µM |  |  |  |  |
| O=C(O)COc1cccc2c(CSCC(c3ccccc3)c3ccccc3)coc12 | 0.68 µM | 2.5 µM | 17.3 µM | 19.9 µM |  |  |  |  |
| O=C(O)COc1cccc2c(CSC(c3ccccc3)c3ccccc3)coc12 | 4.7 µM | 5.1 µM | > 100 µM | > 100 µM |  |  |  |  |
| O=C(O)COc1cccc2c(CCCSCCC(c3ccccc3)c3ccccc3)coc12 | 2.9 µM | > 15 µM | > 100 µM | > 100 µM |  |  |  |  |

Now from value to compound:

| Ki (Prostacyclin receptor) | Ki (Thromboxane A2 receptor) | IC50 (Homo sapiens [1]) | IC50 (Homo sapiens [2]; Homo sapiens, Plasma) | IC50 (Homo sapiens [2]) | IC50 (Homo sapiens [3]) | IC50 (Monkey [4]) | IC50 (Monkey [5]) | Structure (SMILES) |
| --- | --- | --- | --- | --- | --- | --- | --- | --- |
| 0.76 µM | 0.15 µM | 0.52 µM | 1.5 µM |  |  |  |  | O=C(O)COc1cccc2c(CCSC(c3ccccc3)(c3ccccc3)C(F)(F)F)c(CO)oc12 |
| 3.4 µM | 0.18 µM | 3.8 µM | 56 µM |  |  |  |  | CCC(SCCc1c(CO)oc2c(OCC(=O)O)cccc12)(c1ccccc1)c1ccccc1 |
| 1.9 µM | 0.0043 µM | 0.31 µM | 3 µM |  |  |  |  | CC(c1ccccc1)(c1ccccc1)S(=O)(=O)CCc1c(CO)oc2c(OCC(=O)O)cccc12 |
| 0.57 µM | 0.026 µM | 0.58 µM | 8.1 µM |  |  |  |  | CC(SCCc1coc2c(OCC(=O)O)cccc12)(c1ccccc1)c1ccccc1 |
| 0.53 µM | 0.0045 µM | 0.17 µM |  | 2.2 µM |  |  |  | CC(SCCc1c(CO)oc2c(OCC(=O)O)cccc12)(c1ccccc1)c1ccccc1 [listing 1 of 2 here] |
| > 10 µM | 0.051 µM | 1.7 µM | 7.9 µM |  |  |  |  | CC(c1ccccc1)(c1ccccc1)[S+]([O-])CCc1c(CO)oc2c(OCC(=O)O)cccc12 (stereo not given) |
| 5.8 µM | 0.072 µM | 2.9 µM | 9 µM |  |  |  |  | CC(SCCc1c(CCCO)oc2c(OCC(=O)O)cccc12)(c1ccccc1)c1ccccc1 |
|  |  |  |  | 2.2 µM | 0.12 µM | 3.7 µM | 0.14 µM | CC(SCCc1c(CO)oc2c(OCC(=O)O)cccc12)(c1ccccc1)c1ccccc1 [listing 2 of 2 here] |
| > 2.3 µM | > 5.9 µM | 56 µM | > 100 µM |  |  |  |  | CCCC(SCCc1c(CO)oc2c(OCC(=O)O)cccc12)(c1ccccc1)c1ccccc1 |
| 0.21 µM | 0.078 µM | 0.54 µM | 0.71 µM |  |  |  |  | CC(SCCc1c(CCO)oc2c(OCC(=O)O)cccc12)(c1ccccc1)c1ccccc1 |
